{"source": "paper PMC12479363", "about": "(Nature Immunology, 2025)", "key": {"[1]": {"target": "T1, pyroptotic cytomembranes, which contain GSDMD-NT pores (Homo sapiens, UniProt P57764)", "T1 sequence (P57764 1-275 limits assumed)": "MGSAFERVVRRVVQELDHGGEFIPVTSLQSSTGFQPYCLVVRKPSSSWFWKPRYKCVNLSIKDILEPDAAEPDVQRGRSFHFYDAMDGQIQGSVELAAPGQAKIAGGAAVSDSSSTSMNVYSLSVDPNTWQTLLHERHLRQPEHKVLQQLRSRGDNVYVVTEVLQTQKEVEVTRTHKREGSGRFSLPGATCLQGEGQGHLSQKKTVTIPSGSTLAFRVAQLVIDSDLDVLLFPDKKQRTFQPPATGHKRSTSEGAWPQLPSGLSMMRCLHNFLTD", "test": "Biolayer interferometry, pyroptotic cytomembranes", "format": "binding"}, "[2]": {"system": "LPS-induced sepsis in mice", "test": "Low-dose LPS", "format": "in vivo, mouse", "details": "for plasma IL-1β levels: mild sepsis, at 24 h, vs saline, n = 10", "in_short": "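C57BL/6J and Gsdmd−/− mice (8–10 weeks, 50:50 female:male) were randomized, unblinded, and given LPS (O55:B5) 15 mg per kg i.p. At 16 h they received saline or test peptide 1 mg per kg i.v. Blood AST, BUN, ALT and CK were measured at day 2 (n = 6). Plasma IL-1β was measured by ELISA (n = 10).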"}, "[3]": {"system": "LPS-induced sepsis in mice", "test": "Moderate LPS", "format": "in vivo, mouse", "details": "at 6 h, n = 10; for plasma IL-1β levels: vs saline", "in_short": "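Sepsis was induced in wild-type mice (8–10 weeks, mixed sex) with LPS (O55:B5) 25 mg per kg i.p. At 5 h after LPS they received saline or test peptide 2 mg per kg i.v. Reference pore inhibitors were given i.p. Plasma IL-1β was measured by ELISA every 3 h up to 48 h.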"}, "[4]": {"system": "LPS-induced sepsis in mice", "test": "Severe LPS", "format": "in vivo, mouse", "details": "at 5 h, n = 10; for plasma IL-1β levels: vs saline"}, "BMDMs": {"system": "BMDMs", "test": "Cell membrane repair: CHMP4–GFP puncta and Annexin V", "format": "cell-based, mouse", "details": "2 mM EDTA + 15 µM SK56, LPS + nigericin"}, "human blood leukocytes": {"system": "human blood leukocytes", "test": "Pyroptosis in human whole blood", "format": "cell-based", "details": "DSF vs PBS, LPS + nigericin-treated blood, 1 h"}}, "note": "Where a name gives a salt, the structure may show the parent alone. No end group written: not given here. *: point of attachment. Biotin = O=C1N[C@H]2[C@H](CS[C@H]2CCCCC(=O)*)N1; Ahx = NCCCCCC(=O)O"}
{"compound": "{Biotin-Ahx-Ahx}-SLEEFAKRVVEELVKEFNLDKRQESYLEMSALIQAQMGISERIIEIVLRHAAQTLK [Biotinylated SK56]", "values": [{"measurement": "Kd", "setting": "[1]", "value": 10.9, "unit": "nM"}]}
{"compound": "COc1nccnc1NS(=O)(=O)c1ccc(NC(=O)/C=C/c2ccc([N+](=O)[O-])s2)cc1", "note": "[NSA, necrosulfonamide]", "values": [{"measurement": "blood biochemical markers (AST, BUN, ALT and CK)", "setting": "[2]; LPS 15 mg/kg, treatment at 16 h, day 2, vs saline-treated WT mice, n = 6", "value": "inhibited AST, BUN, ALT and CK"}, {"measurement": "organ damage markers in the plasma", "setting": "[3]", "value": "lowered levels of organ damage markers"}, {"measurement": "organ damage markers in the plasma", "setting": "[4]", "value": "lowered levels of organ damage markers"}, {"measurement": "plasma IL-1β levels", "setting": "[4]", "value": "had no effect"}]}
{"compound": "COC(=O)/C=C/C(=O)OC", "note": "[DMF, dimethyl fumarate]", "values": [{"measurement": "plasma IL-1β levels", "setting": "[2]", "value": "reduced plasma IL-1β levels"}, {"measurement": "organ damage markers in the plasma", "setting": "[3]", "value": "lowered levels of organ damage markers"}, {"measurement": "plasma IL-1β levels", "setting": "[3]", "value": "reduced plasma IL-1β levels"}, {"measurement": "organ damage markers in the plasma", "setting": "[4]", "value": "lowered levels of organ damage markers"}, {"measurement": "plasma IL-1β levels", "setting": "[4]", "value": "reduced plasma IL-1β levels"}]}
{"compound": "O=C(O)CN(CCN(CC(=O)O)CC(=O)O)CC(=O)O", "note": "[EDTA]", "values": [{"measurement": "proportion of Annexin V+ BMDMs", "setting": "BMDMs", "value": "restored the proportion of Annexin V^+ BMDMs to the level seen in BMDMs without SK56 treatment"}]}
{"compound": "CCN(CC)C(=S)SSC(=S)N(CC)CC", "note": "[DSF, disulfiram]", "values": [{"measurement": "secretion of IL-1β and IL-18", "setting": "human blood leukocytes", "value": "completely blocked"}, {"measurement": "plasma IL-1β levels", "setting": "[2]", "value": "reduced plasma IL-1β levels"}, {"measurement": "plasma IL-1β levels", "setting": "[3]", "value": "reduced plasma IL-1β levels"}, {"measurement": "organ damage markers in the plasma", "setting": "[4]", "value": "failed to suppress BUN but inhibited the other three organ damage markers"}, {"measurement": "plasma IL-1β levels", "setting": "[4]", "value": "reduced plasma IL-1β levels"}]}
